In publication PMC10671706 (Journal of medicinal chemistry, 2022):
Bridge positions count the residues as written; N and C are the ends. Square brackets hold non-standard residues; d marks the D form. Ends that are not written are not given here. Peptide text beside a SMILES is read from it.

What was measured:
[1] = target: human PD-1/PD-L1 interaction (Homo sapiens, UniProt Q9NZQ7); assay: Protein-based PD-1/PD-L1 blocking assay; assay type: binding; settings: human PD-L1/PD-1 protein interaction
CT26 tumor = assay: Anti-tumor activity and survival study in CT26 syngeneic Balb/c mouse model; assay type: in vivo
Summary of the method: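 CT26 cells (~1×10^6) implanted s.c. in the right flank of male and female Balb/c mice. At 200-250 mm3, mice were split into five groups of 4 female + 4 male. Test compound or anti-mouse PD-L1 antibody 0.5 mg/kg i.p. daily, day 10–18; saline i.p. control. Caliper volume = 1/2 × length × width2. RTV = day 18/day 10 volume; TGI on day 18; survival curves.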

PD-1/PD-L1 complex = settings: cited from earlier work
trypsin = settings: cited from earlier work

human PD-1/PD-L1 interaction, sequence (Q9NZQ7 19-238 limits assumed): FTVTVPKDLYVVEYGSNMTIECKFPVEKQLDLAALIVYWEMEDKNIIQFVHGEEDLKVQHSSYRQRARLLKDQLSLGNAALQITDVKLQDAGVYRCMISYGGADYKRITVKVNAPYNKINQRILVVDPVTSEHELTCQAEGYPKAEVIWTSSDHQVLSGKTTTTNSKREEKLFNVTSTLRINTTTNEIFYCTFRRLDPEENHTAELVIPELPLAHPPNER

CC(=O)N[C@H]1CSSC[C@@H](C(=O)N[C@@H](Cc2c[nH]c3ccccc23)C(=O)N[C@@H](CC(N)=O)C(=O)N[C@@H](CC(C)C)C(=O)N[C@@H](CC(N)=O)C(=O)N[C@H](C(N)=O)[C@@H](C)O)NC(=O)[C@H](Cc2ccc(O)cc2)NC(=O)[C@H](Cc2ccc(O)cc2)NC(=O)[C@H](CO)NC(=O)[C@H](CCCNC(=N)N)NC(=O)[C@H](Cc2c[nH]cn2)NC1=O [C12] (Ac-CHRSYYCWNLNT-NH2; disulfide 1-7; N-terminus and C-terminus assumed)
increase in the blocking efficiency (normalized against the parent peptide CLP-2) ([1]; peptide at 5 μM): ~2 fold | survival of the mice compared with the saline group (CT26 tumor; 0.5 mg/kg intraperitoneally daily): significant improvement in survival | anti-tumor activity (tumor growth) compared with the saline group (CT26 tumor; 0.5 mg/kg intraperitoneally daily from day 10 to day 18, CT26 Balb/c mice): significant anti-tumor activity

C[C@@H](O)[C@H](NC(=O)N[C@@H](CC(N)=O)c1nc([C@@H](N)CO)no1)C(=O)O [CA-170]
blocking of the formation of the PD-1/PD-L1 complex (PD-1/PD-L1 complex): could not block the formation of the PD-1/PD-L1 complex

IDR-1018
time to degradation in trypsin (trypsin): less than 30 min

d(CNLNWTYYSRHC) ([dC][dN][dL][dN][dW][dT][dY][dY][dS][dR][dH][dC]; cysteine pairing not given here; also: retro-inverso) [retro-inverso sequence of the C7 peptide]
blocking efficiency / blocking activity (in words) ([1]; screening at 5 μM normalized against CLP-2): loss of the blocking efficiency
